ChEMBL document CHEMBL1145645, “Bis-tetrahydroisoquinoline derivatives: AG525E1, a new step in the search for non-quaternary non-peptidic small conductance Ca(2+)-activated K(+) channel blockers” (Bioorg Med Chem Lett, 2008)
One block for each molecule: values may come before it.

Columns and labels:
[1] = Inhibition of apamin-sensitive SK channel
[2] = Inhibition of sigma 2 receptor at 10 uM
[3] = target: D(2) dopamine receptor (Homo sapiens) (UniProt P14416); test: Inhibition of dopamine D2 receptor at 10 uM
Chain of D(2) dopamine receptor (Homo sapiens) (P14416 whole entry): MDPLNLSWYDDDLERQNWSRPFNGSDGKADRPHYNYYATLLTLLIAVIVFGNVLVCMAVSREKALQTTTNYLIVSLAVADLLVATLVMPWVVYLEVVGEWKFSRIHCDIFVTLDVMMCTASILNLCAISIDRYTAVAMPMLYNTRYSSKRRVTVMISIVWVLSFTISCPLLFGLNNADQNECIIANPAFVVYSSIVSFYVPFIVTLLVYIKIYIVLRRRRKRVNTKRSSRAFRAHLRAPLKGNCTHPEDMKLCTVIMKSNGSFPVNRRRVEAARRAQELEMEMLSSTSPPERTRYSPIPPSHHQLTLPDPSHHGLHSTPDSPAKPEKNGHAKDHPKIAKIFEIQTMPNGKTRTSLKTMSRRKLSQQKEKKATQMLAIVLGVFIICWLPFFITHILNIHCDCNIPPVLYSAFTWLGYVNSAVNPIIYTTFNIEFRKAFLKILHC

[4] = Dissociation constant, pKa at pH 1.8 to 2.0; format: physicochemical
Summary of the method: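 pKa by potentiometric titration on a Sirius PCA200 analyser; at least three aqueous solutions titrated; sample acidified to pH 1.8–2.0 with 0.5 M aqueous HCl, then titrated with 0.5 M aqueous KOH to pH 12.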

[5] = target: Small conductance calcium-activated potassium channel protein 1 (Homo sapiens, UniProt Q92952); test: Inhibition of SK1 expressed in CHO FlipIn cells by whole cell patch-clamp assay; format: cell-based
Chain of Small conductance calcium-activated potassium channel protein 1 (Q92952 whole entry): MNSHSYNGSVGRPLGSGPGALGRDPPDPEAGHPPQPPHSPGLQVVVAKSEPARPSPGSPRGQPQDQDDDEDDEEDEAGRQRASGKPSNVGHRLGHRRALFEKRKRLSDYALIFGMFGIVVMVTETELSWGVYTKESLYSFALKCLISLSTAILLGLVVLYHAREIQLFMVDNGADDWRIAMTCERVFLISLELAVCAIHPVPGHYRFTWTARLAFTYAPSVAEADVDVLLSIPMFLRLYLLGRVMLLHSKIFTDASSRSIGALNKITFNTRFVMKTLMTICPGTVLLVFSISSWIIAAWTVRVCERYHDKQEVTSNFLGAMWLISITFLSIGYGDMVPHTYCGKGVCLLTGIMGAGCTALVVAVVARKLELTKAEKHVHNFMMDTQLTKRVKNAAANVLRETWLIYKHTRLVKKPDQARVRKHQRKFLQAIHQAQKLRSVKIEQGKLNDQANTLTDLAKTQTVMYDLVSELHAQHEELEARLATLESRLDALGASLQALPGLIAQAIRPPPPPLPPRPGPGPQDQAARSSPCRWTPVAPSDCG
Summary of the method: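 Whole-cell patch clamp on CHO FlipIn cells stably transfected with SK1, grown in Ham's F-12 with 10% calf serum, streptomycin/penicillin and hygromycin-B. Pipette solution (mM): KCl 130, EGTA 10, CaCl2 8.751, MgCl2 1.08, Hepes 10 ([…]), pH 7.2. K+ currents at −50 mV; percent inhibition at increasing concentrations, normalised to full block by 100 µM N-methyl-laudanosine.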

[6] = Inhibition of L-type calcium channel at 10 uM
[7] = target: T1, 5-hydroxytryptamine receptor 1A (Homo sapiens) (UniProt P08908); test: Inhibition of 5HT1A receptor at 10 uM
T1 sequence (whole entry): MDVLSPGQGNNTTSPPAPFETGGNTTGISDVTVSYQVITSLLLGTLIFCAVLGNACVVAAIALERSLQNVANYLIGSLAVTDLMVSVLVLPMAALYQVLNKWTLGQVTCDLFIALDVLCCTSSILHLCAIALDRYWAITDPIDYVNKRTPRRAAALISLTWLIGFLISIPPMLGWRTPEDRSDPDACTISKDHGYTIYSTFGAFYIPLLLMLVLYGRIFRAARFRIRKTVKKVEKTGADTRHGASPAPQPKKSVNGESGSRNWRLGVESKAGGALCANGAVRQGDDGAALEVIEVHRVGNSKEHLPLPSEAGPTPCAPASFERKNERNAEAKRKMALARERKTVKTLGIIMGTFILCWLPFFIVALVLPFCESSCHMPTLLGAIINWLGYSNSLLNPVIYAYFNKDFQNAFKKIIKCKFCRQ

[8] = target: Small conductance calcium-activated potassium channel protein 3 (Homo sapiens, UniProt Q9UGI6); test: Inhibition of SK3 expressed in CHO FlipIn cells by whole cell patch-clamp assay; format: cell-based
Chain of Small conductance calcium-activated potassium channel protein 3 (Q9UGI6 whole entry): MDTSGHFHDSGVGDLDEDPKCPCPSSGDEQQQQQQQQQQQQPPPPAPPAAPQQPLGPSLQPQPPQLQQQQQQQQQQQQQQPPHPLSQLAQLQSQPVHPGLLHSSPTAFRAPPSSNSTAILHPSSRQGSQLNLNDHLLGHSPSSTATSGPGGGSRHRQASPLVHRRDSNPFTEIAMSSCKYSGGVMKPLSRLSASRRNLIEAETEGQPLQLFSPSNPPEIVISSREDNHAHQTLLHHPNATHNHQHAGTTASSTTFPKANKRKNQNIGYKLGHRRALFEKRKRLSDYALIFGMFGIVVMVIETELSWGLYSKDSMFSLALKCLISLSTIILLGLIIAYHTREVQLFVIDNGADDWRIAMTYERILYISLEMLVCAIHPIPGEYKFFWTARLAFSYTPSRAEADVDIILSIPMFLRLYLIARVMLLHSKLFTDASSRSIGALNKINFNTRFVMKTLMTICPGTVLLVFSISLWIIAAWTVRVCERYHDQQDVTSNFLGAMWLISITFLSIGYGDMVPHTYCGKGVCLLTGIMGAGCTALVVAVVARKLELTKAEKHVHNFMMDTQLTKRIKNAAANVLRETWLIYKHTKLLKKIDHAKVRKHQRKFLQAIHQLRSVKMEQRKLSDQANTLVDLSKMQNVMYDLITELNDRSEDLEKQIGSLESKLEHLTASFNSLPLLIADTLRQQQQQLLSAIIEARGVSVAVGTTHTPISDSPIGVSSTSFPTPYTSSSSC

[9] = Lipophilicity, log P of the compound; format: physicochemical; settings: octanol/water
Summary of the method: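 logP by potentiometric titration on a Sirius PCA200 analyser; at least three titrations at different phase volume ratios, mean logP reported; sample acidified to pH 1.8–2.0 with 0.5 M HCl, titrated with 0.5 M KOH to pH 12.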

[10] = target: Histamine H3 receptor (Homo sapiens) (UniProt Q9Y5N1); test: Inhibition of histamine H3 receptor at 10 uM
Chain of Histamine H3 receptor (Homo sapiens) (Q9Y5N1 whole entry): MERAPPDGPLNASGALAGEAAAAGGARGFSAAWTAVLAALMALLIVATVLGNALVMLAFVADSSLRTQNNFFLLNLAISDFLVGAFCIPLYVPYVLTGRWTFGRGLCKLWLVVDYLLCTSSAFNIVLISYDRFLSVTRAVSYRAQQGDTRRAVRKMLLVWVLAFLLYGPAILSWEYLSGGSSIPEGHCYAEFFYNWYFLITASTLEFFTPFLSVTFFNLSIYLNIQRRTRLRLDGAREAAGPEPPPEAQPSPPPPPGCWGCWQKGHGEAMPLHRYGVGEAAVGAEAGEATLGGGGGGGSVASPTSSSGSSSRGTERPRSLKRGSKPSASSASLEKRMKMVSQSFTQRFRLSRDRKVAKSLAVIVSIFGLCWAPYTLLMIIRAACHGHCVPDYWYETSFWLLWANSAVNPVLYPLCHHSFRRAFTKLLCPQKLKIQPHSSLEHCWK

[11] = target: Small conductance calcium-activated potassium channel protein 2 (Homo sapiens, UniProt Q9H2S1); test: Inhibition of SK2 expressed in CHO FlipIn cells by whole cell patch-clamp assay; format: cell-based
Chain of Small conductance calcium-activated potassium channel protein 2 (Q9H2S1 whole entry): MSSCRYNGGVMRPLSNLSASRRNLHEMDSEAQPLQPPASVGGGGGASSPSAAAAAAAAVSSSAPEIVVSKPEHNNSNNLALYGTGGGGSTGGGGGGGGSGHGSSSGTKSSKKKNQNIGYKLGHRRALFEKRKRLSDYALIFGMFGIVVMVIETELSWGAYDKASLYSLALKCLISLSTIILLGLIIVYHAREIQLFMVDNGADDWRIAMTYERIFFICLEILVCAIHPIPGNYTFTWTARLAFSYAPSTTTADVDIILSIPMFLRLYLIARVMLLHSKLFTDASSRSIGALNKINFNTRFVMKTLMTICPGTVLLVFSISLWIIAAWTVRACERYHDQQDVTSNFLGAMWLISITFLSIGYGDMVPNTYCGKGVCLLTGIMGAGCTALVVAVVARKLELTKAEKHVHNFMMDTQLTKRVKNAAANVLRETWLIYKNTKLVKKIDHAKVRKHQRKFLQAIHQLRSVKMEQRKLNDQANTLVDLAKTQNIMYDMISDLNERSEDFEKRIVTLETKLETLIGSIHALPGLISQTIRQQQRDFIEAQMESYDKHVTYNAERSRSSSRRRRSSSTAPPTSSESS

[12] = Inhibition of apamin-sensitive SK channel at 10 uM

SMILES: Cc1cc(N)c2ccccc2[n+]1CCCCCCCCCC[n+]1c(C)cc(N)c2ccccc21 [DEQUALINIUM CHLORIDE]
- Ki [1]: 221 nM

SMILES: COc1ccc(C[C@H]2c3cc(OC)c(OC)cc3CC[N+]2(C)C)cc1OC [LAUDANOSINE METHIODIDE]
- Ki [1]: 1600 nM

SMILES: COc1ccc(CC2c3cc(OC)c(OC)cc3CCN2C)cc1OC (configuration not stated) [LAUDANOSINE]
- Ki [1]: 30000 nM

Next, values leading:

- Ki [1]: 1880 nM
SMILES: COc1cc2c(cc1OC)[C@@H](CCC[C@@H]1c3cc(OC)c(OC)cc3CCN1C)N(C)CC2

- Ki [1]: 1420 nM
SMILES: COc1cc2c(cc1OC)[C@@H](CCC[C@H]1c3cc(OC)c(OC)cc3CCN1C)N(C)CC2

- inhibition [2]: 39%
- inhibition [3]: 31%
- pKa [4]: 8.1
- IC50 [5]: 3800 nM
- inhibition [6]: 36%
- inhibition [7]: 39%
- IC50 [8]: 3000 nM
- logP [9]: 2.9
- inhibition [10]: 37%
- IC50 [11]: 2600 nM
- inhibition [12]: 61%
- Ki [1]: 293 nM
SMILES: COc1cc2c(cc1OC)[C@H](CCC[C@H]1c3cc(OC)c(OC)cc3CCN1C)N(C)CC2
